# Experimental data from different studies.
# Compare with care: the assays were run in different laboratories.
Compound,tested on,test,test system,conditions,quantity,result
C[C@@H]1Cn2ncc(-c3ccc(C(=O)N4CCCc5ccccc54)cc3)c2CN1C(=O)[C@H](C)c1ccccc1,"Broad substrate specificity ATP-binding cassette transporter ABCG2 (ABCG2, Homo sapiens, UniProt Q9UNQ0)",,"dog, MDCK-MDR1",,Papp B→A,13.4 ×10⁻⁶ cm/s
CCc1cc(-c2noc(-c3cc(OC)nc(C4CCCC4)c3)n2)cc(C)c1OC[C@@H](O)CO,,,"Wistar rat, plasma","oral, 0.3 mg/kg, 3 h, single dose",concentration,16.7 ng/mL
COC(=O)/C(C#N)=C1\Nc2ccccc2O1,K562,cell growth or viability,,,IC50,20.7 µM
COc1cccc(-c2n[nH]c(SCc3ccccn3)n2)c1OC,,,"female Sprague-Dawley rat, plasma","intravenous, 1 mg/kg, 10 min, single dose",concentration,2680 ng/mL
Cc1noc(C)c1Cn1cc(N2C(=O)CN(Cc3cccc(O)c3)C2=O)cn1,,,"male Sprague-Dawley rat, plasma","oral, 100 mg/kg, 1 h",concentration,30.5 ng/mL
C=CC1(C)CC(OC(=O)CSc2nc3ccccc3s2)C2(C)C(C)CCC3(CCC(=O)C32)C(C)C1O (stereo not drawn),K562,cell growth or viability,,,IC50,38.2 µM
CCOC(=O)[C@@]12C[C@@H]1[C@@H](n1ccc3c(NC)nc(C#Cc4ccc(Cl)s4)nc31)[C@H](O)[C@@H]2O,,,"male Sprague-Dawley rat, plasma","oral, 1 mg/kg, 15 min",concentration,5.75 ng/mL
O=C(N/N=C/c1ccc2ccccc2c1)c1ccc(O)c(O)c1,K562,cell growth or viability,,,IC50,28.9 µM
COc1ccc2c(=O)n(C)c(-c3ccccc3)nc2c1,,,"male Sprague-Dawley rat, lung","oral, 30 mg/kg, 2 h",concentration,2.13 ng/mL
